For one assay, the target named is 14‐3‐3ζ. To be noted: CRaf and the isomer 14‐3‐3ζ; Molzan et al.; cited from earlier work.
Another assay concerns the target T1, 14‐3‐3σ (Homo sapiens, UniProt P31947).
T1 sequence (P31947 1-248): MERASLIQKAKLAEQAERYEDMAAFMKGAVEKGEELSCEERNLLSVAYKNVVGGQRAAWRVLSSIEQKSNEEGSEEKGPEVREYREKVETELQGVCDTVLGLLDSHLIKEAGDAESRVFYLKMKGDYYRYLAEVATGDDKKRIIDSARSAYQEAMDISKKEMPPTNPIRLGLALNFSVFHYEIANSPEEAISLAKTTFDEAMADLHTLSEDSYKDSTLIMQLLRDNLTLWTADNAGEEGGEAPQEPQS
The experiment in a line: Isothermal titration calorimetry. It counts as binding. To be noted: dissolved CRaf (1 mM) into 14‐3‐3σ (50 μM), HEPES 25 mM pH 7.4, 25 °C. A digest of the protocol:
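14-3-3σ purified by size-exclusion chromatography (20 mM Tris-HCl pH 7.5, 150 mM NaCl, 2 mM DTT), then dialysed into 25 mM HEPES pH 7.4. Cell held 300 μL protein. First injection 0.4 μL, mixing time 0.8 s, 180 s between injections. Enthalpy per injection versus peptide:protein molar ratio fitted sigmoidally; inflection point gives N, slope there gives KD.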
For orientation: ITC needs no label: the signal is the heat of the interaction.

The text below walks through data of publication PMC8248332 (Chembiochem, 2021).

SMILES strings stand for the structures. pKd: −log10 of the molar value. Square brackets hold non-standard residues; d marks the D form. Peptide text beside a SMILES is read from it. pS = N[C@@H](COP(=O)(O)O)C(=O)O

Turning to `CC(C)C[C@H](NC(=O)[C@H](CO)NC(=O)CNC(=O)[C@H](CCC(=O)O)NC(=O)[C@H](CO)NC(=O)[C@H](CS)NC(=O)[C@@H]1CCCN1C(=O)[C@H](CO)NC(=O)[C@H](CO)NC(=O)[C@@H](NC(=O)[C@H](CC(N)=O)NC(=O)[C@H](Cc1ccccc1)NC(=O)[C@@H](NC(=O)[C@H](Cc1ccccc1)NC(=O)[C@H](C)NC(=O)[C@H](Cc1c[nH]cn1)NC(=O)[C@@H]1CCCN1C(=O)[C@@H](NC(=O)[C@H](COP(=O)(O)O)NC(=O)[C@H](Cc1ccc(O)cc1)NC(=O)[C@H](CCCNC(=N)N)NC(=O)[C@H](Cc1c[nH]cn1)NC(=O)[C@@H](N)CCC(N)=O)[C@@H](C)O)[C@@H](C)O)[C@@H](C)O)C(=O)N[C@@H](CO)C(=O)N[C@@H](CCC(N)=O)C(=O)N[C@@H](CCCNC(=N)N)C(=O)N[C@@H](CCC(N)=O)C(=O)N[C@@H](CCCNC(=N)N)C(=O)N[C@@H](CO)C(=O)N[C@H](C(=O)N[C@@H](COP(=O)(O)O)C(=O)N[C@H](C(=O)N1CCC[C@H]1C(=O)N[C@@H](CC(N)=O)C(=O)N[C@H](C(=O)N[C@@H](Cc1c[nH]cn1)C(N)=O)C(C)C)[C@@H](C)O)[C@@H](C)O` [CRaf] (H-QHRY[pS]TPHAFTFNTSSPCSEGSLSQRQRST[pS]TPNVH-NH2), the negative logarithm of the Kd (pKd) on 14‐3‐3ζ is 7.10. In addition, the “binding ratio from ITC (peptide/protein), N” value on 14‐3‐3σ was found to be 0.84±0.01.

As a reminder, the pKd is the negative decadic logarithm of the Kd, by convention in mol/L.
